Results: ChEMBL document CHEMBL1833819, “Dihydroquinazolines as a novel class of Trypanosoma brucei trypanothione reductase inhibitors: discovery, synthesis, and characterization of their binding mode by protein crystallography” (J Med Chem, 2011)

What was measured:
[1] = target: T1, Glutathione reductase, mitochondrial (Homo sapiens, UniProt P00390); assay: Inhibition of human glutathione reductase
T1 sequence (P00390 whole entry): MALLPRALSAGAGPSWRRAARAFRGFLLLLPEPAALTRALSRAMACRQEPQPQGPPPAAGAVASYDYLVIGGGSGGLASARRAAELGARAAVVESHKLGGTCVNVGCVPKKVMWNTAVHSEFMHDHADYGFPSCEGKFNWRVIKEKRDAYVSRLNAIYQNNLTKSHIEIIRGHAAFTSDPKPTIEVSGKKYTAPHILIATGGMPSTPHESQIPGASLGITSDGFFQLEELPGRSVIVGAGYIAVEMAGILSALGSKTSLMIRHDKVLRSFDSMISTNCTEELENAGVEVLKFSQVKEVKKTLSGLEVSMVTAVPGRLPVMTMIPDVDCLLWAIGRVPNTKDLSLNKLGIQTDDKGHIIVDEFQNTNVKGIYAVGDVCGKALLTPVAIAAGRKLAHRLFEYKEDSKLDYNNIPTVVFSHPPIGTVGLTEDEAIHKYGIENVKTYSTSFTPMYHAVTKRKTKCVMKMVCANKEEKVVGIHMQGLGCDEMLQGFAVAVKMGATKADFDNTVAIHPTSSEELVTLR

[2] = target: Trypanothione reductase (Trypanosoma brucei brucei, UniProt P39051); assay: Inhibition of recombinant trypanothione reductase from Trypanosoma brucei brucei S427 by DTNB-coupled spectrophotometric assay
Procedure, shortened: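 Recombinant T. brucei brucei S427 TryR tested in a nonenzymatically coupled spectrophotometric assay, where DTNB reduction to TNB is followed as A412 increase. IC50 is the mean of independent duplicates (at least two replicates).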

[3] = target: Trypanothione reductase (Trypanosoma cruzi, UniProt P28593); assay: Inhibition of trypanothione reductase from Trypanosoma cruzi by DTNB-coupled spectrophotometric assay
[4] = test system: Trypanosoma brucei brucei; assay: Antitrypanosomal activity against blood stream form Trypanosoma brucei brucei by resazurin fluorescence-based viability assay; assay type: functional, organism-based
Procedure, shortened: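 Bloodstream-form T. b. brucei parasites and MRC5 cells were assayed in resazurin fluorescence-based viability tests. […] Pentamidine served as the positive control in all T. brucei plates.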

Trypanothione reductase (Trypanosoma brucei brucei, UniProt P39051), sequence (P39051 whole entry): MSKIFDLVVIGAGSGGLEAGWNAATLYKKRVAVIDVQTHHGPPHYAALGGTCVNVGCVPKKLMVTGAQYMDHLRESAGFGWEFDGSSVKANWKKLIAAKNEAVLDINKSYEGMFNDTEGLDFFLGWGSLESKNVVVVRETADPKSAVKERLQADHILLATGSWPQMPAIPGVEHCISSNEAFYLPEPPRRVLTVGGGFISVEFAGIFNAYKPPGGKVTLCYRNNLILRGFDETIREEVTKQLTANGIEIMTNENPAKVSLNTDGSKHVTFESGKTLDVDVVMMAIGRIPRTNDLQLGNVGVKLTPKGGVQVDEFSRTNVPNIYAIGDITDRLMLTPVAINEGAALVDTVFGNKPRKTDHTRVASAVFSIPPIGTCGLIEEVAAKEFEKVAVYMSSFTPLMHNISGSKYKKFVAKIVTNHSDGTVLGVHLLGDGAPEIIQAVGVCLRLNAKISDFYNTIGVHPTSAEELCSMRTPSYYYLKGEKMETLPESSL
Trypanothione reductase (Trypanosoma cruzi, UniProt P28593), sequence (P28593 whole entry): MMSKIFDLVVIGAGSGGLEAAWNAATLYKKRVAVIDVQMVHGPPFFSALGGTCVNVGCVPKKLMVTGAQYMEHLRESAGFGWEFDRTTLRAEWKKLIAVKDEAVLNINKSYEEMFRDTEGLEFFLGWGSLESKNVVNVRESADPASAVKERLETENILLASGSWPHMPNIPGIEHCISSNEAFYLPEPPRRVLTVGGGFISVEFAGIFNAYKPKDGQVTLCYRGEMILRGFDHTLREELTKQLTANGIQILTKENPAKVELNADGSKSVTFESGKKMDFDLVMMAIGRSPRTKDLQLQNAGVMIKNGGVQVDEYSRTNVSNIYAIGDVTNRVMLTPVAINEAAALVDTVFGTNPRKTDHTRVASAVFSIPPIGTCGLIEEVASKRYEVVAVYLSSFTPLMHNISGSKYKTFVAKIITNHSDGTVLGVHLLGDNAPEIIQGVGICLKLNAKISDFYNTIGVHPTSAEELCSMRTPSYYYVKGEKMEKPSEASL

Q: `COC(=O)CN1C(C)=Nc2ccc(Br)cc2C1c1ccccc1` (racemic) was tested. Which IC50 [1] did it give?
A: Its IC50 is > 100 µM.

Q: What about the IC50 [2] of the same compound?
A: The IC50 was 6.8 µM.

Q: And the IC50 [3]?
A: The IC50 was 19 µM.

Q: And the EC50 [4]?
A: The EC50 was 40 µM.
